The source made the active and inactive calls. The calls are words filed in the database; no cut-off is given here.
Key:
[1] = system: Hs 683; assay: Cell cycle arrest in human Hs683 cells assessed as accumulation at G2/M phase at IC50 after 24 to 48 hrs by propidium iodide staining-based flow cytometry; assay type: functional
In short: (§1)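 Cells were exposed to compound at the IC50 for each line from the 72 h MTT assay, or to a reference HDAC inhibitor at 2 μM. Cell cycle distribution was analyzed after 24 and 48 h. Results are mean ± SD of three independent experiments, with p values against control cells.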

[2] = system: Hs 683; assay: Cell cycle arrest in human Hs683 cells assessed as accumulation at G1 phase at IC50 after 24 to 48 hrs by propidium iodide staining-based flow cytometry; assay type: functional; in short: as §1
[3] = system: Hs 683; assay: Cell cycle arrest in human Hs683 cells assessed as accumulation at sub-G1 phase at IC50 for MTT assay after 24 to 48 hrs by propidium iodide staining-based flow cytometry; assay type: functional; in short: as §1
[4] = system: U-373MG ATCC; assay: Cell cycle arrest in human U373 cells assessed as accumulation at sub-G1 phase at IC50 for MTT assay after 24 to 48 hrs by propidium iodide staining-based flow cytometry; assay type: functional; in short: as §1
[5] = Antiproliferative activity against human U373 cells after 72 hrs by MTT assay; assay type: functional, cell-based, U-373MG ATCC; conditions: U373 MG
In short: (§2)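 MTT assay: cells in RPMI 1640 with 10% heat-inactivated FCS at 37 °C and 5% CO2 were seeded 24 h before treatment. They were exposed 72 h to compound at 0.01–100 μM, with DMSO as solvent.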

[6] = system: Hs 683; assay: Antiproliferative activity against human Hs683 cells after 72 hrs by MTT assay; assay type: functional, cell-based; conditions: Hs 683, 72 h; in short: as §2
[7] = system: U-373MG ATCC; assay: Cell cycle arrest in human U373 cells assessed as accumulation at G2/M phase at IC50 after 24 to 48 hrs by propidium iodide staining-based flow cytometry; assay type: functional; in short: as §1
[8] = system: T98G; assay: Antiproliferative activity against human T98G cells after 72 hrs by MTT assay; assay type: functional, cell-based; in short: as §2
[9] = Selectivity index, ratio of IC50 for mouse astrocytes to IC50 for human Hs683 cells
[10] = target: T1, NAD-dependent protein deacetylase sirtuin-1 (Homo sapiens, UniProt Q96EB6); assay: Inhibition of N-terminal His-tagged recombinant human SIRT-1 expressed in Escherichia coli using Fluor-de-Lys-SIRT1 as substrate after 15 mins by fluorescence assay
T1 sequence (Q96EB6 whole entry): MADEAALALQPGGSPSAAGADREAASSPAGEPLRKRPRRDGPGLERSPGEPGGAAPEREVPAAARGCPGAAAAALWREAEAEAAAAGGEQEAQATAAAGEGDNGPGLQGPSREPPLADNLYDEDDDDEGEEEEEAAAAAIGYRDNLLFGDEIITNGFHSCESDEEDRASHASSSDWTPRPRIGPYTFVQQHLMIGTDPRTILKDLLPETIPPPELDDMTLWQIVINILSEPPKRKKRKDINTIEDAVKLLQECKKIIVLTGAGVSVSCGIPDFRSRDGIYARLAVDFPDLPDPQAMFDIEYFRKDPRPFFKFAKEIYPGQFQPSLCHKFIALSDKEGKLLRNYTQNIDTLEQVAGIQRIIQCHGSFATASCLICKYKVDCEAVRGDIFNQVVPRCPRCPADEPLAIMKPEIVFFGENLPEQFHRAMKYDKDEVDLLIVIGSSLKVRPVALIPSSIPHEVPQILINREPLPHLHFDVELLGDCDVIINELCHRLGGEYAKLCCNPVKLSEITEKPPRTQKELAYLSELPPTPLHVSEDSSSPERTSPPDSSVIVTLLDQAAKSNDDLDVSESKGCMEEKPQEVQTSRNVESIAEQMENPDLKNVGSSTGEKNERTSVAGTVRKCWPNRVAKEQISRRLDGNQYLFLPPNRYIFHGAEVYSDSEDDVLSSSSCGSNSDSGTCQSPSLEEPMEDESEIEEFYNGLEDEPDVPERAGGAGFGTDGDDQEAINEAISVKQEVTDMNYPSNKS

[11] = target: T2, NAD-dependent protein deacetylase sirtuin-2 (Homo sapiens, UniProt Q8IXJ6); assay: Inhibition of N-terminal His-tagged recombinant human SIRT-2 expressed in Escherichia coli using Fluor-de-Lys-SIRT1 as substrate after 15 mins by fluorescence assay
T2 sequence (Q8IXJ6 whole entry): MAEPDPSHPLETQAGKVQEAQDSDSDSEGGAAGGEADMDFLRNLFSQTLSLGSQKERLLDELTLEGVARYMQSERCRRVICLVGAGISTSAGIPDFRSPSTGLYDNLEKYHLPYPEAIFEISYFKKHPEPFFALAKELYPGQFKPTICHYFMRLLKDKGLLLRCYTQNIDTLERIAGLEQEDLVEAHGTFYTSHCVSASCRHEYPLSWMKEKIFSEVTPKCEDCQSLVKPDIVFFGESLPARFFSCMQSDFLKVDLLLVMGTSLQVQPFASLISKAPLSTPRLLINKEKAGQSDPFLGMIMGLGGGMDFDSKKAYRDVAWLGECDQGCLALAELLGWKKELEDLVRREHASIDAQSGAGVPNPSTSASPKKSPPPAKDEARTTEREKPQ

[12] = Selectivity index, ratio of IC50 for mouse astrocytes to IC50 for human T98G cells
[13] = Selectivity index, ratio of IC50 for mouse astrocytes to IC50 for human U373 cells
[14] = target: NAD-dependent protein deacetylase sirtuin-3, mitochondrial (Homo sapiens, UniProt Q9NTG7); assay: Inhibition of N-terminal His-tagged recombinant human SIRT-3 expressed in Escherichia coli using Fluor-de-Lys-SIRT1 as substrate after 15 mins by fluorescence assay
Chain of NAD-dependent protein deacetylase sirtuin-3, mitochondrial (Q9NTG7 whole entry): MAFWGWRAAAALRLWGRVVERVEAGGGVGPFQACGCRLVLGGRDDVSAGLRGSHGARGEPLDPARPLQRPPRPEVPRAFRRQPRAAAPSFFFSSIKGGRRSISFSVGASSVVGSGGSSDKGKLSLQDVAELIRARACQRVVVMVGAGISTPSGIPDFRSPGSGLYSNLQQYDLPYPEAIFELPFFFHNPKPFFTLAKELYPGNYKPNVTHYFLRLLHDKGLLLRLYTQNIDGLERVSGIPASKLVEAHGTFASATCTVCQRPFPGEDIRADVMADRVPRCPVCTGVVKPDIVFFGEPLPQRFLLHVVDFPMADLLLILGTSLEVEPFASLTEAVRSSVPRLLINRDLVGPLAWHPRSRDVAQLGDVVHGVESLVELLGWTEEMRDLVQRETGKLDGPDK

Row | Compound | IC50 [5] [µM] | IC50 [6] [µM] | IC50 [8] [µM] | also measured
1 | CC(NC(=O)c1ccccc1/N=C/c1c(O)ccc2ccccc12)c1ccccc1 (centres undefined) [SIRTINOL] | 39.3 | 33.9 |  | Activity [1]: Active; Activity [2]: Active; Activity [3]: inactive; Activity [4]: inactive; Activity [7]: Active
2 | CC(C)(C)OC(=O)Nc1ccc2c(c1)C(NC(=O)Nc1ccc([N+](=O)[O-])cc1)CC(C)(C)O2 (racemic) | 24 | 20 | 26 | 
3 | CC1(C)CC(NC(=O)Nc2cccc(C#N)c2)c2cc(N)ccc2O1 (racemic) | > 100 | > 100 | > 100 | 
4 | CC(C)(C)OC(=O)Nc1ccc2c(c1)C(NC(=O)Nc1ccccc1C(F)(F)F)CC(C)(C)O2 (racemic) | > 100 |  |  | 
5 | COc1cccc(NC(=O)NC2CC(C)(C)Oc3ccc(NC(=O)OC(C)(C)C)cc32)c1 (racemic) | 30 | 37 | > 100 | 
6 | CC(C)(C)OC(=O)Nc1ccc2c(c1)C(NC(=O)Nc1cccc([N+](=O)[O-])c1)CC(C)(C)O2 (racemic) | 1 | 16 | 7 | Ratio IC50 [9]: <5; IC50 [10]: > 200 µM; IC50 [11]: 99.8 µM; Ratio IC50 [12]: <5; Ratio IC50 [13]: <5
7 | CC(C)(C)OC(=O)Nc1ccc2c(c1)C(NC(=O)Nc1cccc(Br)c1)CC(C)(C)O2 (racemic) | 22 | 18 | 26 | 
8 | COc1ccc(NC(=O)NC2CC(C)(C)Oc3ccc(NC(=O)OC(C)(C)C)cc32)cc1 (racemic) | 33 | 62 | 49 | 
9 | COc1ccccc1NC(=O)NC1CC(C)(C)Oc2ccc(NC(=O)OC(C)(C)C)cc21 (racemic) | 30 | 59 | 39 | 
10 | COC(=O)Nc1ccc2c(c1)C(NC(=O)Nc1cccc(C#N)c1)CC(C)(C)O2 (centres undefined) |  |  |  | IC50 [10]: 110 µM; IC50 [11]: 49.4 µM
11 | Cc1ccc(C(=O)Nc2ccc(S(=O)(=O)O)c3cc(S(=O)(=O)O)cc(S(=O)(=O)O)c23)cc1NC(=O)c1cccc(NC(=O)Nc2cccc(C(=O)Nc3cc(C(=O)Nc4ccc(S(=O)(=O)O)c5cc(S(=O)(=O)O)cc(S(=O)(=O)O)c45)ccc3C)c2)c1 [SURAMIN] |  |  |  | IC50 [11]: 13 µM; IC50 [14]: > 200 µM
12 | CC(C)(C)OC(=O)Nc1ccc2c(c1)C(NC(=O)Nc1cccc(CN)c1)CC(C)(C)O2 (racemic) | > 100 | 95 | > 100 | 
13 | CC(C)(C)OC(=O)Nc1ccc2c(c1)C(NC(=O)Nc1cccc(C(F)(F)F)c1)CC(C)(C)O2 (racemic) | 9 | 9 | 21 | Ratio IC50 [9]: <2; Ratio IC50 [12]: <2; Ratio IC50 [13]: <2
14 | CC(C)(C)OC(=O)Nc1ccc2c(c1)C(NC(=O)Nc1ccc(Cl)cc1)CC(C)(C)O2 (centres undefined) | 22 | 26 | 26 | 
15 | CC(C)(C)OC(=O)Nc1ccc2c(c1)C(NC(=O)Nc1cccc(N)c1)CC(C)(C)O2 (racemic) | 97 | 91 | > 100 | 
16 | CC(C)OC(=O)Nc1ccc2c(c1)C(NC(=O)Nc1cccc(C#N)c1)CC(C)(C)O2 (centres undefined) |  |  |  | IC50 [10]: 54.8 µM; IC50 [11]: 22.7 µM
17 | CC1(C)CC(NC(=O)Nc2cccc(C#N)c2)c2cc(NC=O)ccc2O1 (racemic) | > 100 | > 100 | > 100 | 
18 | CC1(C)CC(NC(=S)Nc2ccc([N+](=O)[O-])cc2)c2cc(Cl)ccc2O1 (centres undefined) |  |  |  | IC50 [10]: > 200 µM; IC50 [11]: > 200 µM
19 | CC(C)(C)OC(=O)Nc1ccc2c(c1)C(NC(=O)Nc1ccccc1[N+](=O)[O-])CC(C)(C)O2 (racemic) | 12 | 13 | 22 | Ratio IC50 [9]: >10; Ratio IC50 [12]: >10; Ratio IC50 [13]: >10
20 | CC(C)(C)OC(=O)Nc1ccc2c(c1)C(NC(=O)Nc1ccccc1Cl)CC(C)(C)O2 (racemic) | 59 | 34 | 88 | 
21 | CC(C)(C)OC(=O)Nc1ccc2c(c1)C(NC(=O)Nc1ccccc1C#N)CC(C)(C)O2 (racemic) | 45 | 54 | 67 | 
22 | CC1(C)CC(NC(=O)Nc2cccc(C#N)c2)c2ccccc2O1 (racemic) | 38 | 31 | 32 | 
23 | CC(C)(C)OC(=O)Nc1ccc2c(c1)C(NC(=O)Nc1ccc(C#N)cc1)CC(C)(C)O2 (centres undefined) | 10 | 18 | 26 | Ratio IC50 [9]: >10; IC50 [10]: 121 µM; IC50 [11]: 110 µM; Ratio IC50 [12]: >10; Ratio IC50 [13]: >10
24 | CC(C)(C)OC(=O)Nc1ccc2c(c1)C(NC(=O)Nc1cccc(F)c1)CC(C)(C)O2 (racemic) | 20 | 19 | 26 | 
25 | N#C/C(=C\c1ccc(-c2cc(Cl)ccc2Cl)o1)C(=O)Nc1cccc2ncccc12 | 47.6 | 80.2 |  | Activity [1]: Active; Activity [3]: Active; Activity [4]: Active; IC50 [10]: 98.1 µM; Activity [7]: Active
26 | CC(C)(C)OC(=O)Nc1ccc2c(c1)C(NC(=O)Nc1cccc(Cl)c1)CC(C)(C)O2 (centres undefined) | 18 | 12 | 20 | Ratio IC50 [9]: >12; IC50 [10]: 32.1 µM; IC50 [11]: 18.5 µM; Ratio IC50 [12]: >12; Ratio IC50 [13]: >12
27 | CCOC(=O)Nc1ccc2c(c1)C(NC(=O)Nc1cccc(C#N)c1)CC(C)(C)O2 (centres undefined) |  |  |  | IC50 [10]: 109 µM; IC50 [11]: 51.1 µM
28 | NC(=O)C1CCCc2c1[nH]c1ccc(Cl)cc21 (centres undefined) | 157 | 116 |  | Activity [2]: Active; Activity [3]: inactive; Activity [4]: inactive
29 | CC(C)(C)OC(=O)Nc1ccc2c(c1)C(NC(=O)Nc1ccc(C(F)(F)F)cc1)CC(C)(C)O2 (racemic) | 10 | 11 | 15 | Ratio IC50 [9]: >10; Ratio IC50 [12]: >10; Ratio IC50 [13]: >10
